ChEMBL document CHEMBL1641407, “Imidazo[4,5-d]thiazolo[5,4-b]pyridine based inhibitors of IKK2: synthesis, SAR, PK/PD and activity in a preclinical model of rheumatoid arthritis” (Bioorg Med Chem Lett, 2011)

Legend:
[1] = test system: PBMC; assay: Antiinflammatory activity in human PBMC assessed as inhibition of LPS-induced TNFalpha release treated for 5 mins before LPS challenge measured after 6 hrs by ELISA; type: functional, cell-based
Summary of the method: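 PBMCs purified from heparinized healthy-volunteer blood by Ficoll-Hypaque gradient and suspended at 5 × 10⁶/mL in RPMI with 10% FBS. Cells preincubated with compound (0.2% DMSO) for 5 min at room temperature. LPS added from a 200 ng/mL stock, then 6 h at 37 °C. Medium TNF-α measured by ELISA. IC50 by linear regression.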

[2] = molecular target: T1, Inhibitor of nuclear factor kappa-B kinase subunit beta (Homo sapiens, UniProt O14920); assay: Inhibition of IKK2
T1 sequence (O14920 whole entry): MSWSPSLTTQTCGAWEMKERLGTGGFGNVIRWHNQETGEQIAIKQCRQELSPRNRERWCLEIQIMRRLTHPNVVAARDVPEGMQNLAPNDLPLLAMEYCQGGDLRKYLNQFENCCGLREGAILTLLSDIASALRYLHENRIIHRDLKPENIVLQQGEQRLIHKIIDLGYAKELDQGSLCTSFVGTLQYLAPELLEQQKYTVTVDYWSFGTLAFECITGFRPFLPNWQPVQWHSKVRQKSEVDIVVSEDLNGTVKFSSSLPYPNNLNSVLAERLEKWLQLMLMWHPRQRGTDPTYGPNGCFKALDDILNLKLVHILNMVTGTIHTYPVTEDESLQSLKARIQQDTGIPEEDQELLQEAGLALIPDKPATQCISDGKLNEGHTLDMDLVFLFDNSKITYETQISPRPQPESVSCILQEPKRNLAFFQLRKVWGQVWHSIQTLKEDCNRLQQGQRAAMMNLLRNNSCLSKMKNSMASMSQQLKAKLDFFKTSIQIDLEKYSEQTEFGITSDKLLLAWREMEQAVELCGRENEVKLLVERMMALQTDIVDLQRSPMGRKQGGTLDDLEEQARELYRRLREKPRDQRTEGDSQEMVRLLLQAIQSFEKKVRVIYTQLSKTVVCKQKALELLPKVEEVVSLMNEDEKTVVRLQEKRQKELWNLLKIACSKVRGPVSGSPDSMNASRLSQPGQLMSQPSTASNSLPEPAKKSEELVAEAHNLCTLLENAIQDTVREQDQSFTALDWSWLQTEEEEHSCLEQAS
Summary of the method: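 IKK-2 added at room temperature to 50 µg/mL GST-IκBα with ATP in 25 mM Tris·HCl, pH 7.5, containing MgCl₂, phosphate salts, NaCl, KCl, 1 mM DTT, 5% glycerol and BSA. Stopped after 60 min with 33 mM EDTA. Phospho-IκBα read by fluorescence-polarization competition between an anti-phospho-IκBα antibody and a fluorescein-labelled phosphopeptide.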

[3] = Clearance in rat at 2 mg/kg, iv and 10 mg/kg, po; type: ADME, organism-based; conditions: in vivo
[4] = Half life in rat at 2 mg/kg, iv and 10 mg/kg, po; type: ADME, organism-based; conditions: in vivo
[5] = molecular target: T2, Inhibitor of nuclear factor kappa-B kinase subunit alpha (Homo sapiens, UniProt O15111); assay: Inhibition of IKK1
T2 sequence (O15111 whole entry): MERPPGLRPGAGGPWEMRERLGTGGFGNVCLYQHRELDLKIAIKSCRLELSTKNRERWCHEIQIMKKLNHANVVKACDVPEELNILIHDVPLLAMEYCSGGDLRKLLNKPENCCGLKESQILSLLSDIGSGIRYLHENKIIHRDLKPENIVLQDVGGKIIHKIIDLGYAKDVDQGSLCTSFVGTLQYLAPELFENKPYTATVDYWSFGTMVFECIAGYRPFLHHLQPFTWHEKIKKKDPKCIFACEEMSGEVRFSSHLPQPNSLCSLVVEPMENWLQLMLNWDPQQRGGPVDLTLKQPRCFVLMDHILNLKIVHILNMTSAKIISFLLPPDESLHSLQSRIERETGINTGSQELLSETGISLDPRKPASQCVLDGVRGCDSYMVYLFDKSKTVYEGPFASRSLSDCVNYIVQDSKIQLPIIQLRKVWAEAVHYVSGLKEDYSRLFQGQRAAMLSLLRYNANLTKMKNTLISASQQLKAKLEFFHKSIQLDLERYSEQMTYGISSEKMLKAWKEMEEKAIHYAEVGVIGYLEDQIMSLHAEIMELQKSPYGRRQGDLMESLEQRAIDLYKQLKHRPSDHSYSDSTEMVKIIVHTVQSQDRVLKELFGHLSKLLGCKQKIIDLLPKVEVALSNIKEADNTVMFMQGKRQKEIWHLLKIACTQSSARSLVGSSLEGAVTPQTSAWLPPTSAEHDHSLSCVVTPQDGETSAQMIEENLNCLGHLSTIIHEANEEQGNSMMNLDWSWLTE

[6] = test system: Blood; assay: Antiinflammatory activity in mouse whole blood assessed as inhibition of LPS-induced TNFalpha release treated for 5 mins before LPS challenge measured after 6 hrs by ELISA; type: functional, tissue-based
[7] = test system: Blood; assay: Antiinflammatory activity in human whole blood assessed as inhibition of LPS-induced TNFalpha release treated for 5 mins before LPS challenge measured after 6 hrs by ELISA; type: functional, tissue-based
[8] = test system: Rattus norvegicus; assay: Metabolic stability in rat assessed as metabolite (S)-N-(1-(3-(5-amino-8-methyl-8H-imidazo[4,5-d]thiazolo[5,4-b]pyridin-2-yl)phenyl)ethyl)acetamide total AUC at 2 mg/kg, iv and 10 mg/kg, po; type: ADME, organism-based; conditions: in vivo
[9] = test system: Mus musculus; assay: Metabolic stability in mouse assessed as metabolite (S)-N-(1-(3-(5-amino-8-methyl-8H-imidazo[4,5-d]thiazolo[5,4-b]pyridin-2-yl)phenyl)ethyl)acetamide total AUC at 2 mg/kg, iv and 10 mg/kg, po; type: ADME, organism-based; conditions: in vivo
[10] = test system: Mus musculus; assay: Antiinflammatory activity in po dosed BALB/c mouse assessed as inhibition of LPS-induced TNFalpha release administered for 5 hrs before LPS challenge measured after 6.5 hrs post dose by ELISA; type: functional, organism-based
Summary of the method: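 BALB/c female mice, 6–8 weeks old, n = 7–8 per treatment. Compounds given by oral gavage at 30 and 100 mg/kg in PEG400/HCl/Tween80/water; controls received vehicle alone. Five hours later, E. coli O111:B4 LPS 50 µg/kg ip. Serum collected 90 min after LPS, TNF-α measured by ELISA. Drug exposure sampled 6.5 h post-dose. Mean ± standard error.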

[11] = molecular target: Serine/threonine-protein kinase 16 (Homo sapiens) (UniProt O75716); assay: Residual activity at STK16 at 10 uM relative to control
[12] = test system: Canis familiaris; assay: Metabolic stability in dog assessed as metabolite (S)-N-(1-(3-(5-amino-8-methyl-8H-imidazo[4,5-d]thiazolo[5,4-b]pyridin-2-yl)phenyl)ethyl)acetamide total AUC at 2 mg/kg, iv; type: ADME, organism-based, Canis lupus familiaris; parameters: dose 2 mg/kg, route intravenous, time AUCmax; conditions: in vivo
[13] = molecular target: Death-associated protein kinase 2 (Homo sapiens) (UniProt Q9UIK4); assay: Residual activity at DAPK2 at 10 uM relative to control
Death-associated protein kinase 2 (Homo sapiens), sequence (Q9UIK4 whole entry, looked up): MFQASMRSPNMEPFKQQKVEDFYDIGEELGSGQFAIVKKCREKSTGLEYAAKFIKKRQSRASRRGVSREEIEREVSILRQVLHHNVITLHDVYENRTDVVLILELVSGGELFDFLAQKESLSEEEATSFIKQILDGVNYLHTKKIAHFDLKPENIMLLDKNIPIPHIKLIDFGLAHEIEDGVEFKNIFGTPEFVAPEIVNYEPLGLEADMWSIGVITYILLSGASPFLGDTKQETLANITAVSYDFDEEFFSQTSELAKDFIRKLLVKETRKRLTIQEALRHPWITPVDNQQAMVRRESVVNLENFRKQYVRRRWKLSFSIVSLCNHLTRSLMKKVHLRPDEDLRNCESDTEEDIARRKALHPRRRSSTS

Serine/threonine-protein kinase 16 (Homo sapiens), sequence (O75716 whole entry): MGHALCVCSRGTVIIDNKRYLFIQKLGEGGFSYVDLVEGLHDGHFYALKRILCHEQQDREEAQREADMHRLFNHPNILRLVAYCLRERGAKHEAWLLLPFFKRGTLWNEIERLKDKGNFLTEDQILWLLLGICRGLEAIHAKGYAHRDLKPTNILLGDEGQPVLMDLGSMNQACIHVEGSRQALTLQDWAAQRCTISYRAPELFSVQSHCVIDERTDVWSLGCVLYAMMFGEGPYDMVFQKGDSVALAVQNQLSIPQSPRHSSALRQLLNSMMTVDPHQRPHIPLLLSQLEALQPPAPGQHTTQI

SMILES	IC50 [2] [nM]	IC50 [1] [nM]	further results
CCNc1nc2sc(-c3cccc(C(C)(C)NC(C)=O)c3)nc2c2c1ncn2C	36	400	
CC(=O)N[C@@H](C)c1cccc(-c2nc3c(nc(NCCN)c4ncn(C)c43)s2)c1	49	4890	
CCNc1nc2sc(-c3cccc([C@H](C)NC(=O)C4(C)CC4)c3)nc2c2c1ncn2C	34	440	clearance [3]: 7.5 mL/min/kg; half-life [4]: 2 h
COc1nc2sc(-c3cccc([C@H](C)NC(C)=O)c3)nc2c2c1ncn2C	> 500	> 10000	
CNc1nc2sc(-c3cccc([C@@H](C)NC(C)=O)c3)nc2c2c1ncn2C	28	560	
CCNc1nc2sc(-c3cccc([C@H](C)NC(=O)C4CCNCC4)c3)nc2c2c1ncn2C	20	290	clearance [3]: 3 mL/min/kg; half-life [4]: 2.9 h
CC(=O)NCc1cc(-c2cc3nc(NC4CC4)c4ncn(C)c4n3n2)ccc1F		730	
CCNc1nc2sc(-c3cccc([C@H](C)NC(=O)COCC)c3)nc2c2c1ncn2C	16	600	
CNc1nc2sc(-c3cccc([C@H](C)NC(C)=O)c3)nc2c2c1ncn2C	6	80	IC50 [5]: 230 nM
CCNc1nc2sc(-c3cccc([C@H](C)NC(=O)CNC(C)=O)c3)nc2c2c1ncn2C	27	480	
CCNCC(=O)N[C@@H](C)c1cccc(-c2nc3c(nc(NCC)c4ncn(C)c43)s2)c1	39	440	
CNc1nc2sc(-c3cccc(C(C)NC(C)=O)c3)nc2c2c1ncn2C (stereo not given)	9	170	IC50 [5]: 430 nM
Cc1ccc2nc(NCCN)c3ncc(C)n3c2c1 [BMS-345541]		1000	

Further compounds by falling IC50 [2], results first:

IC50 [2] [nM]	SMILES	IC50 [1] [nM]	further results
130	CC(=O)N[C@@H](C)c1cccc(-c2nc3c(nc(NC(=O)N(C)C)c4ncn(C)c43)s2)c1		
100	CC(=O)N[C@@H](C)c1cccc(-c2nc3c(nc(N(C)C)c4ncn(C)c43)s2)c1	990	
78	CCNc1nc2sc(-c3cccc([C@H](C)NC(=O)c4cc(C)on4)c3)nc2c2c1ncn2C	940	clearance [3]: 2.8 mL/min/kg; half-life [4]: 2.8 h
60	CNc1nc2sc(-c3ccc(CNC(C)=O)cc3)nc2c2c1ncn2C	530	
57	CC(=O)N[C@@H](C)c1cccc(-c2nc3c(nc(NCC(F)(F)F)c4ncn(C)c43)s2)c1	1360	
55	CCNc1nc2sc(-c3cccc([C@@H](C)NC(C)=O)c3)nc2c2c1ncn2C	700	
41	CCNc1nc2sc(-c3cccc([C@H](C)NC(=O)c4cccc(S(C)(=O)=O)c4)c3)nc2c2c1ncn2C	220	clearance [3]: 5.1 mL/min/kg; half-life [4]: 1.5 h
13	CC(=O)N[C@@H](C)c1cccc(-c2nc3c(nc(N)c4ncn(C)c43)s2)c1	290	IC50 [6]: 1000 nM; IC50 [7]: 2000 nM; AUC [8]: 2400 nM; AUC [9]: 3.37 µM; inhibition [10]: Dose-dependent effect; residual activity [11]: < 10%; AUC [12]: 400 nM; residual activity [13]: < 10%
10	CCNc1nc2sc(-c3cccc([C@H](C)NC(=O)C4CCN(C)CC4)c3)nc2c2c1ncn2C	560	clearance [3]: 130 mL/min/kg
